Measurements published in ChEMBL document CHEMBL4229565 (J Med Chem, 2018).
Active and inactive are the calls of the source. No cut-off for these calls is given here.

Columns and labels:
[1] = system: Trypanosoma brucei brucei; assay: Antitrypanosomal activity against bloodstream form of Trypanosoma brucei brucei s427 after 69 hrs by resazurin-based […] analysis; type: functional, organism-based; details: s427, 69 h
Summary of the method: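 Bloodstream T. b. brucei s427 was grown in modified HMI9 (56 μM 1-thioglycerol in place of 2-mercaptoethanol) and counted by hemocytometer. Cells (10^4/ml) were added to compound in DMSO and incubated 69 h at 37 °C, 5% CO2. Resazurin (50 μM final) was then added for 4 h more. Fluorescence read at ex 528/em 590 nm.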

[2] = Toxicity in NMRI mouse administered orally for twice per day for 3 days; type: organism-based; details: in vivo, po
[3] = system: Trypanosoma brucei brucei; assay: Antitrypanosomal activity against Trypanosoma brucei brucei s427 trypomastigotes infected in NMRI mouse at 10 mg/kg, po administered twice daily for 4 days starting from day 3 post infection; type: functional, organism-based
Summary of the method: (§1)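 Stage 1 HAT model: female NMRI mice infected with T. brucei s427. Compound given orally twice a day for 4 days, starting day 3 postinfection. Outcome scored as cure versus relapse.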

[4] = Tmax in NMRI mouse at 50 mg/kg, po administered via gavage by UPLC/MS/MS analysis; type: ADME, organism-based; details: in vivo
[5] = Cmax in NMRI mouse at 50 mg/kg, po administered via gavage by UPLC/MS/MS analysis; type: ADME, organism-based; set-up: dose 50 mg/kg, route oral; details: in vivo
[6] = system: Trypanosoma brucei brucei; assay: Antitrypanosomal activity against Trypanosoma brucei brucei GVR35 trypomastigotes infected in CF1 mdr1a deficient mouse assessed as reduction in parasitaemia level at 50 mg/kg, po administered twice daily for 5 days starting from day 21 post infection; type: functional, organism-based
Summary of the method: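 Stage 2 HAT model using CF-1 mdr1a-deficient mice infected with T. b. brucei GVR35. Compound given orally twice daily for 5 days from day 21 postinfection. Comparator arms: Berenil or melarsoprol given intraperitoneally once daily.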

[7] = AUC (0 to 8 hrs) in NMRI mouse at 50 mg/kg, po administered via gavage by UPLC/MS/MS analysis; type: ADME, organism-based; set-up: dose 50 mg/kg, time < 8 hr, route oral; details: in vivo
[8] = Intrinsic clearance in CD1 mouse liver microsomes at 1 uM measured up to 30 mins by UPLC-MS/MS method; type: ADME, microsome; details: 0.5 h
[9] = system: Trypanosoma brucei brucei; assay: Antitrypanosomal activity against Trypanosoma brucei brucei s427 trypomastigotes infected in NMRI mouse at 0.3 to 3 mg/kg, po administered twice daily for 4 days starting from day 3 post infection; type: functional, organism-based; summary of the method: as §1
[10] = molecular target: Voltage-gated inwardly rectifying potassium channel KCNH2 (Homo sapiens, UniProt Q12809); assay: Inhibition of human ERG by patch clamp assay
Chain of Voltage-gated inwardly rectifying potassium channel KCNH2 (Q12809 whole entry): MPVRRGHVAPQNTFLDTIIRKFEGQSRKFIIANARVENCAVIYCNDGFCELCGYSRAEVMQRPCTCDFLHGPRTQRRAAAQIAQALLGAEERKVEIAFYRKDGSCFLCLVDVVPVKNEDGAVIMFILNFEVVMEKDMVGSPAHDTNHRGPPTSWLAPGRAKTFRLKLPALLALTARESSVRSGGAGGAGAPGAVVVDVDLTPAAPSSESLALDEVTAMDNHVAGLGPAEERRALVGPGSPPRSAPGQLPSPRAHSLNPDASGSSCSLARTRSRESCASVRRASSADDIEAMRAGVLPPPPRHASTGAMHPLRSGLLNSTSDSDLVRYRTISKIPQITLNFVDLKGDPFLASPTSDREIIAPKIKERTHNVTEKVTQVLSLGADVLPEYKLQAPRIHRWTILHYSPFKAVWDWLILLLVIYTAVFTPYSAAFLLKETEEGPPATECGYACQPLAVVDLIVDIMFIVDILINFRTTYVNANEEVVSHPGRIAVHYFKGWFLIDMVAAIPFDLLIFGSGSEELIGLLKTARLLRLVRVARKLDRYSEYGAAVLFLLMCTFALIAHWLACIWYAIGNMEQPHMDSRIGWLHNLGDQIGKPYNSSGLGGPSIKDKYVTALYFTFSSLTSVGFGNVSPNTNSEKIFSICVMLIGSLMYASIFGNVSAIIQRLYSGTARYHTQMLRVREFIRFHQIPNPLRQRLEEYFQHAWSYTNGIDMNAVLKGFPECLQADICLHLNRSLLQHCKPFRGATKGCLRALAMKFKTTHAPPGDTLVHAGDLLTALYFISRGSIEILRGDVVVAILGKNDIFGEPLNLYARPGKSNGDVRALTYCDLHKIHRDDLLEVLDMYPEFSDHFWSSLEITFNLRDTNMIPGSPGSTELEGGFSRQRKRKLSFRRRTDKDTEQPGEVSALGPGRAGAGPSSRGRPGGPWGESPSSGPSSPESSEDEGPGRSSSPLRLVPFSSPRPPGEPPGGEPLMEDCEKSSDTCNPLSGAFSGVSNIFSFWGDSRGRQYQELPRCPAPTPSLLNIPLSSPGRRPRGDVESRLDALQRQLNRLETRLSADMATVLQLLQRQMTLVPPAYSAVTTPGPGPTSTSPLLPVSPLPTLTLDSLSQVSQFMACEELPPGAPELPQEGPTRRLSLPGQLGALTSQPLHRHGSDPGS

[11] = system: Trypanosoma brucei brucei; assay: Antitrypanosomal activity against Trypanosoma brucei brucei GVR35 trypomastigotes infected in NMRI mouse assessed as reduction in parasitaemia level at 50 to 200 mg/kg, po administered twice daily for 5 days starting from day 21 post infection; type: functional, organism-based
[12] = Fraction unbound in CD1 mouse plasma at 10 ug/ml after 5 hrs by UPLC-MS/MS analysis
[13] = Inhibition of Trypanosoma brucei NMT using [3H]-myristoyl-coA/biotinylated CAP5.5 as substrate after 50 mins by scintillation proximity assay
Summary of the method: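 TbNMT scintillation proximity assay at 22–23 °C, with test compound dilutions added in DMSO. Reaction: 30 mM Tris pH 7.4, 0.5 mM EDTA, 0.5 mM EGTA, 1.25 mM DTT, 0.1% Triton X-100, 0.125 μM [3H]myristoyl-coA, 0.5 μM biotinylated CAP5.5 peptide, 5 nM enzyme. Enzyme added first, then substrate mix to start; stopped after 50 min with phosphoric acid pH 4.0/MgCl2/SPA beads; scintillation counting.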

[14] = Half life in CD1 mouse plasma at 50 uM by UPLC-MS/MS analysis; type: ADME, cell-free
[15] = Drug metabolism in CD1 mouse plasma assessed as 4-(azepan-1-yl)-3-(4-methoxyphenylsulfonamido)benzoic acid formation at 50 uM incubated for 30 to 180 mins by UPLC-MS/MS analysis; type: ADME, cell-free
[16] = Ratio of drug level in NMRI mouse brain to plasma at 0.5 mg/kg, iv after 5 to 30 mins by UPLC/MS/MS analysis; details: brain and plasma

Row | Structure (SMILES) | EC50 [1] [nM] | CLH [8] [mL/min/g] | IC50 [10] [nM] | fraction unbound at 5 h, 10 ug/ml [12] | IC50 [13] [nM] | also measured
1 | CC(C)Cc1ccc2nn(C)cc2c1NS(=O)(=O)c1ccc(CCCCC2CCN(C)CC2)cc1 | 5 | 2.9 | 3700 | 0.062 | < 5 | MTD at 72 h [2]: > 300 mg/kg; Activity [3]: Active; Tmax [4]: 1 h; Cmax [5]: 11000 ng/mL; Activity [6]: Active; AUC(0-t) at 8 h [7]: 48300 ng·h/mL; Activity [9]: inactive; Activity [11]: inactive
2 | COC(=O)c1ccc(N2CCCCCC2)c(NS(=O)(=O)c2ccc(CCCCC3CCN(C)CC3)cc2)c1 | 20 | – | – | – | 6 | half-life at 50 µM [14]: < 0.25 h; Drug metabolism [15]: Metabolite_Detected
3 | CC(C)Cc1ccc2ncccc2c1NS(=O)(=O)c1ccc(CCCN2CCN3CCC[C@@H]3C2)cc1 | 40 | 6.2 | 1300 | 0.17 | < 5 | –
4 | CC(C)Cc1ccc2ncccc2c1NS(=O)(=O)c1ccc(CCCO[C@@H]2C[C@H]3CC[C@@H](C2)N3C)cc1 | 91 | 1.5 | 1600 | 0.18 | 7 | –
5 | CC(C)Cc1ccc2nn(C)cc2c1N(C(F)F)S(=O)(=O)c1ccc(CCCCC2CCN(C)CC2)cc1 | – | 2.3 | – | – | – | Kp [16]: 1.9
6 | CC(C)Cc1ccc2nn(C)cc2c1NS(=O)(=O)c1ccc(CCCO[C@@H]2C[C@H]3CC[C@@H](C2)N3C)cc1 | 39 | 1.4 | 3300 | – | 5 | –
7 | CC(C)Cc1ccc2nn(C)cc2c1NS(=O)(=O)c1ccc(CCCOC[C@@H]2CCCN2C)cc1 | 31 | 3.7 | 3000 | – | < 5 | –
8 | CC(C)Cc1ccc2ncccc2c1NS(=O)(=O)c1ccc(CCCCN2CCCN(C)CC2)cc1 | 59 | 1.8 | – | 0.093 | 6 | –
